How the values were obtained:
Type in all cases: functional, cell-based
LOX IMVI = experiment: Cytotoxicity against human LOXIMVI cells after 72 hrs by alamar blue assay
How it was run: (§1)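 Cells seeded at 800–1000 per well (20–25 cells/µL) and left overnight to attach. Compounds were diluted serially from 10 mM DMSO stocks and tested at 8 final concentrations, 50 to 0.39 µM, in triplicate for 72 h. Vehicle control was 0.5% DMSO. Alamar blue was added to 10% final and fluorescence read after 4 h (ex 530, em 560 nm). Viability was expressed as percent of vehicle, and IC50 taken as 50% kill versus control.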

NCI-H460 = experiment: Cytotoxicity against human H460 cells after 72 hrs by alamar blue assay; conditions: NCI-H460, 72 h; how it was run: as §1
[1] = Cytotoxicity against human 292G cells after 72 hrs by alamar blue assay; how it was run: as §1
NCI-H1299 = experiment: Cytotoxicity against human NCI-H1299 cells after 72 hrs by alamar blue assay; conditions: NCI-H1299, 72 h; how it was run: as §1
M14 = experiment: Cytotoxicity against human M14 cells after 72 hrs by alamar blue assay; conditions: M14, 72 h; how it was run: as §1
HOP-62 = experiment: Cytotoxicity against human HOP62 cells after 72 hrs by alamar blue assay; conditions: HOP-62, 72 h; how it was run: as §1
[2] = Cytotoxicity against human SKBR cells after 72 hrs by alamar blue assay; how it was run: as §1
NCI-H1792 = experiment: Cytotoxicity against human NCI-H1792 cells after 72 hrs by alamar blue assay; conditions: NCI-H1792, 72 h; how it was run: as §1
[3] = Cytotoxicity against human H266 cells after 72 hrs by alamar blue assay; conditions: H266, 72 h; how it was run: as §1
[4] = Cytotoxicity against human M4E cells after 72 hrs by alamar blue assay; how it was run: as §1
Calu-1 = experiment: Cytotoxicity against human Calu1 cells after 72 hrs by alamar blue assay; conditions: Calu-1, 72 h; how it was run: as §1
HeLa = experiment: Cytotoxicity against human HeLa cells after 72 hrs by alamar blue assay; how it was run: as §1
A549 = experiment: Cytotoxicity against human A549 cells after 72 hrs by alamar blue assay; conditions: A549, 72 h; how it was run: as §1
NCI-H157 = experiment: Cytotoxicity against human NCI-H157 cells after 72 hrs by alamar blue assay; conditions: NCI-H157, 72 h; how it was run: as §1

Compound	IC50 (LOX IMVI) [µM]	IC50 (NCI-H460) [µM]	IC50 [1] [µM]	IC50 (NCI-H1299) [µM]	IC50 (M14) [µM]	IC50 (HOP-62) [µM]	IC50 [2] [µM]	IC50 (NCI-H1792) [µM]	IC50 [3] [µM]	IC50 [4] [µM]	IC50 (Calu-1) [µM]	IC50 (HeLa) [µM]	IC50 (A549) [µM]	IC50 (NCI-H157) [µM]
CC(C)OC(=O)/C=C/c1ccc(O)c(O)c1	> 50	10.5	> 50	30.8	> 50	> 50	31.5	> 50	> 50	> 50	> 50	9.65	> 50	11
COc1cc(/C=C/C(=O)OCCCO[N+](=O)[O-])ccc1OCCCO[N+](=O)[O-]	> 50	> 50	> 50	> 50	> 50	> 50	> 50	> 50	> 50	> 50	1.42	3.62	15.8	> 50
O=C(/C=C/c1ccc(OCCCCCCO[N+](=O)[O-])c(O)c1)OCCCCCCO[N+](=O)[O-]	> 50	> 50	> 50	> 50	> 50	> 50	39.7	> 50	> 50	> 50	> 50	1.35	> 50	> 50
COc1cc(/C=C/C(=O)OCc2ccc(OCc3c(-c4ccccc4)no[n+]3[O-])cc2)ccc1O	> 50	44.2	> 50	> 50	> 50	> 50	11.7	> 50	> 50	> 50	> 50	> 50	17.2	> 50
CCOC(=O)/C=C/c1ccc(O)c(O)c1 [ETHYL CAFFEATE]	6.21	13.1	5.25	4.93	9.82	12.5	4.16	18.4	> 50	11.2	17.2	1.96	7.22	7.62
O=C(/C=C/c1ccc(OCCCO[N+](=O)[O-])c(O)c1)OCCCO[N+](=O)[O-]	6.94	9.58	4.98	> 50	8.96	10	4.81	6.61	> 50	14.1	12.5	> 50	0.69	5.71
COc1cc(/C=C/C(=O)OCCCCCCO[N+](=O)[O-])ccc1O	> 50	> 50	> 50	> 50	> 50	> 50	15.2	48.7	> 50	> 50	> 50	16.3	37.4	32.1
COc1cc(/C=C/C(=O)OCCC(C)C)ccc1O [ISOPENTYL FERULATE]	48.4	45	48.4	31.5	45.8	31.2	41.5	37.7	48.1	30.5	32.2	> 50	43.6	40.2
COc1cc(/C=C/C(=O)Oc2ccc(OCc3c(-c4ccccc4)no[n+]3[O-])cc2)ccc1O	> 50	15.8	31	28.5	> 50	30.4	11	8.15	> 50	> 50	28.8	12.1	3.39	43.1
COc1cc(/C=C/C(=O)OCCCCCCO[N+](=O)[O-])ccc1OCCCCCCO[N+](=O)[O-]	> 50	> 50	> 50	> 50	> 50	> 50	> 50	> 50	> 50	> 50	27.8	> 50	> 50	> 50
CCOC(=O)/C=C/c1ccc(O)c(OC)c1 [ETHYL FERULATE]	> 50	29.1	32	36.8	> 50	26.8	24.9	25.6	28.1	33.4	> 50	2.13	12.5	32.3

— ChEMBL document CHEMBL2086326, “Biological activity evaluation and structure-activity relationships analysis of ferulic acid and caffeic acid derivatives for anticancer” (Bioorg Med Chem Lett, 2012)
